This note sets out measurements from ChEMBL document CHEMBL4513216, “Probing the Open Global Health Chemical Diversity Library for Multistage-Active Starting Points for Next-Generation Antimalarials” (ACS Infect Dis, 2020).

A short description of the series: Toxicity liver stage against HepG2, at 10uM. Format: cell-based. Also noted: test concentration 10 uM, cell line HepG2-A16-CD81EGFP. The following applies: human, HepG2-A16-CD81EGFP cells; read-out: INHIBITION
Put shortly:
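Uninfected HepG2-A16-CD81EGFP cells, 3 × 10^3 per well, 1536-well, plated on prespotted compound at 10 μM final, parasite-free screening media added to match infected plates; puromycin 10 μM positive, DMSO 0.5% negative; run in parallel with 48 h PbLuc assay at 37 °C, 5% CO2; viability by CellTiter-Glo luminescence, normalized to controls.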
With `Fc1ccc(C2CCCN2Cc2nc(Cc3ccccc3F)no2)cc1` (stereo unspecified), the cytotoxicity at 10 µM is -18.2%.

On to `COc1ccc(CCC(=O)NCCN2CCC(c3cccs3)CC2)cc1`, for which the cytotoxicity at 10 µM was 4.59%.

`CNc1nc2c(s1)C(c1cccc(Cl)c1Cl)CC(=O)N2` (stereo unspecified): the cytotoxicity at 10 µM amounted to 5.97%.

`Cc1oc(-c2nc(C#N)c(NC3CC3)o2)cc1S(=O)(=O)N1CCCC1`: the cytotoxicity at 10 µM was -9.95%.

For the compound `Cc1c(Br)c(C(F)F)nn1C(C)C(=O)O` (stereo unspecified), the cytotoxicity at 10 µM was 4.51%.

`CCn1c(NCC2CCCO2)nc2c(C)nn(C)c2c1=O` (stereo unspecified): the cytotoxicity at 10 µM is -3.09%.

On to `CCn1c(SCC(N)=O)nnc1-c1csc2c1CCCC2`, for which the cytotoxicity at 10 µM worked out at 16%.

On to `COC(=O)c1cc(C2CC2)nc2c(C#N)cnn12`, for which the cytotoxicity at 10 µM came to 14%.

For `Cc1nnc(C2CCN(c3ncccn3)CC2)o1`, the cytotoxicity at 10 µM came to 10.8%.

As for `Cc1cc(C)nc(N2CC=C[C@H]2C(=O)NCc2ccc3c(c2)OCO3)n1`, the cytotoxicity at 10 µM was 0.711%.

As for `Cc1noc(C)c1CCC(=O)N1CCOCC1CCc1cnccn1` (stereo unspecified), the cytotoxicity at 10 µM is -3.37%.

For `CC(=O)N1CCC(c2cccc(-c3cccc(C(=O)O)c3)n2)CC1`, the cytotoxicity at 10 µM was -0.0353%.

As for `c1ccc(CCN2CCCC2c2ccnc(Nc3cnccn3)n2)cc1` (stereo unspecified), the cytotoxicity at 10 µM is -3.65%.

Consider `CNC(=O)c1cn[nH]c1C1CCN(Cc2cn(C)nc2C)C1` (stereo unspecified), for which the cytotoxicity at 10 µM is -24.3%.

For the compound `CO[C@H]1CN(Cc2ccc(F)cc2)CC[C@@]12CCCO2`, the cytotoxicity at 10 µM is -24.5%.

With `Cn1nccc1CCC(=O)N1CCCC(c2cnccn2)C1` (stereo unspecified), the cytotoxicity at 10 µM is -22.7%.

In the case of `O=S(=O)(c1ccc(F)c(F)c1)N1CCCC(c2nccs2)C1` (stereo unspecified), the cytotoxicity at 10 µM was -0.523%.

For the compound `Cc1ccc(S(=O)(=O)N2C[C@H]3C[C@H](NC(=O)c4cscn4)[C@H]3C2)cc1`, the cytotoxicity at 10 µM came to 12%.

For `Cn1nccc1C(=O)N1C[C@@H]2CC[C@H](Oc3cccc(F)c3)[C@@H]2C1`, the cytotoxicity at 10 µM was -13.8%.

Consider `CN(C)C(=O)c1cc(-c2ccc(S(C)(=O)=O)cc2)c2cnn(C)c2n1`, for which the cytotoxicity at 10 µM was 3.63%.

On to `COc1cccc(CNC2CCCOc3cc(C)ccc32)n1` (stereo unspecified), for which the cytotoxicity at 10 µM worked out at 8.53%.

On to `CC1CCC(NS(=O)(=O)CC(=O)NCC2CCC2)CC1` (stereo unspecified), for which the cytotoxicity at 10 µM was -3.17%.

Consider `CCOC(=O)c1nnc2ccccc2c1N1CCN(CC)CC1`, for which the cytotoxicity at 10 µM was -2.27%.

With `CN(C)C(CNC(=O)c1nc(N2CCCC2)ncc1Cl)c1ccco1` (stereo unspecified), the cytotoxicity at 10 µM is 5.92%.

As for `Cc1cc(NCC2(O)CCOCC2)c2ccccc2n1`, the cytotoxicity at 10 µM was -13.3%.

With `CCC(CC)NC(=O)CN1CCSCC1`, the cytotoxicity at 10 µM is -8.98%.

For the compound `CC(=O)Nc1cccc(C(C)NCC2CCS(=O)(=O)CC2)c1` (stereo unspecified), the cytotoxicity at 10 µM came out at 0.224%.

As to `CC(C)(C)NC(=O)CNC(=O)Nc1cc(-c2ccccc2)ns1`, the cytotoxicity at 10 µM is 16.6%.

As to `Cn1cc(CNCCc2cccnc2)c(-c2cccnc2)n1`, the cytotoxicity at 10 µM worked out at 9.37%.

`CSCC(C)(O)CNc1ncccc1C(F)(F)F` (stereo unspecified): the cytotoxicity at 10 µM was 13.7%.

For the compound `CC1CN(Cc2ccccc2)CCCN1CCS(C)(=O)=O` (stereo unspecified), the cytotoxicity at 10 µM was -1.4%.

Take `O=C(CCCNC(=O)NCC1CCCO1)Nc1ccc(Cl)cc1` (stereo unspecified): the cytotoxicity at 10 µM is -4.52%.

For the compound `COc1ccc(C(C)(C)C(=O)NCc2n[nH]c(=O)[nH]2)cc1`, the cytotoxicity at 10 µM came to 1.07%.

Consider `O=C(c1n[nH]c2c1CCC2)N1CCCC1c1nc(-c2ccccn2)no1` (stereo unspecified), for which the cytotoxicity at 10 µM was -1.82%.

Take `CSCCc1nc(-c2ccc3c(c2)OCO3)n(C)n1`: the cytotoxicity at 10 µM was 1.6%.

For `O=C(CN1CCN(c2ncnc3c2CCNCC3)CC1)N1CCCCC1`, the cytotoxicity at 10 µM came out at 6.63%.

As to `OC[C@@H]1CCCN1c1ccc(-c2nc(COc3ccccc3)no2)cn1`, the cytotoxicity at 10 µM is -8.42%.

As to `c1ccc(Cc2noc(-c3ccc(NCC4CCCCO4)nc3)n2)cc1` (stereo unspecified), the cytotoxicity at 10 µM came out at 3%.

Consider `COCC(=O)N1CCN(S(=O)(=O)c2ccccc2)[C@H]2CS(=O)(=O)C[C@H]21`, for which the cytotoxicity at 10 µM was determined as 4.84%.

Take `CCN(CCO)Cc1cn(-c2cccc(F)c2)nc1-c1ccc(C)o1`: the cytotoxicity at 10 µM is 8.32%.

As to `Cc1nc(CC(=O)N2CCCC(N(C)Cc3ccccc3)C2)cs1` (stereo unspecified), the cytotoxicity at 10 µM was 9.38%.

Turning to `OC1(CN2CCCC2)CCCN(Cc2c[nH]c(CC3CCCC3)n2)C1` (stereo unspecified), the cytotoxicity at 10 µM was -9.09%.

As for `Cc1nccn1-c1ccc(N2CCC(NC(C)C(C)C)CC2)cc1` (stereo unspecified), the cytotoxicity at 10 µM was -7.33%.

With `O=C(C1CCCCO1)N1CCc2ncnc(NCCO)c2CC1` (stereo unspecified), the cytotoxicity at 10 µM is 7.94%.

For `Cc1nnc(N2CC[C@@]3(O)CCNC[C@H]3C2)c2ccccc12`, the cytotoxicity at 10 µM worked out at 2.61%.

For `CC(C)n1cnnc1CN(C)C(=O)Cn1ccc2ccccc2c1=O`, the cytotoxicity at 10 µM worked out at 3.1%.

As to `COCCNc1cc(-c2ccccc2CCN)c2cc[nH]c2n1`, the cytotoxicity at 10 µM turned out to be 2.13%.

As to `COCCNC(=O)c1cc(COc2cncc(Cl)c2)on1`, the cytotoxicity at 10 µM came out at 0.141%.

Regarding `CCc1[nH]c2c(CNC(=O)C3CNC(=O)C3)cc(C)cc2c1C` (stereo unspecified), the cytotoxicity at 10 µM came out at 2.75%.

Take `O=C(O)c1cnc(N2CCC(c3nccn3CC3CC3)CC2)c(Cl)c1`: the cytotoxicity at 10 µM is -9.98%.

With `COc1ccc2c(c1)C(C(=O)NCCCN1CCN(C)CC1)CC(=O)N2` (stereo unspecified), the cytotoxicity at 10 µM came out at 11.2%.

As for `CN(C)C[C@H]1C[C@@H](CO)CN(C(=O)c2cc(=O)[nH]c3cc(F)ccc23)C1`, the cytotoxicity at 10 µM was -4.16%.

With `O=C(c1cc[nH]n1)N1CCc2ncnc(N3CCSCC3)c2CC1`, the cytotoxicity at 10 µM is -3.67%.

Consider `CCN1CCCC(C)(C(=O)NCCCc2nc(C)cs2)C1` (stereo unspecified), for which the cytotoxicity at 10 µM worked out at 1.54%.

As to `Cc1cc(C(=O)N2CCCC(C(=O)c3nccn3C)C2)c(=O)[nH]c1C` (stereo unspecified), the cytotoxicity at 10 µM was 3.15%.

For `CO[C@H]1CN(C(C)C)C[C@@H]1NC(=O)c1cc(-c2ccccc2O)n[nH]1`, the cytotoxicity at 10 µM is -0.247%.

Turning to `Cc1cccc(C(C(=O)N(C)Cc2ccon2)N(C)C)c1` (stereo unspecified), the cytotoxicity at 10 µM came to 5.4%.

Consider `CN(c1ncccc1CNC(=O)c1cscn1)C1CCCCC1`, for which the cytotoxicity at 10 µM is 1.86%.

For `COCc1nc(C(=O)NS(=O)(=O)c2cc(C)ccc2C)cs1`, the cytotoxicity at 10 µM is -4.04%.

With `CC1CN(CC(=O)Nc2nncs2)CCN1Cc1nccn1C` (stereo unspecified), the cytotoxicity at 10 µM was -11.2%.

With `COCCN1CCN(CCCS(C)(=O)=O)CC1C` (stereo unspecified), the cytotoxicity at 10 µM was -5.5%.

In the case of `CC(=O)N(Cc1noc(C2CC2)n1)C1CCN(Cc2cccnc2)C1` (stereo unspecified), the cytotoxicity at 10 µM is -3.36%.

Consider `Cc1nn(C)c(C)c1C1CCCN1CC(=O)NC(C1CC1)C1CC1` (stereo unspecified), for which the cytotoxicity at 10 µM was -5.38%.

Consider `Cc1cnc(-c2nc(C3CCCN(Cc4ccccc4C)C3)no2)cn1` (stereo unspecified), for which the cytotoxicity at 10 µM is -2.33%.

For `COc1cccc(CN2CCCCC2c2n[nH]cc2-c2cc(C)no2)c1` (stereo unspecified), the cytotoxicity at 10 µM was determined as 17.1%.

Regarding `Cc1ncccc1-c1cc2cccnc2n1CCCNC(=O)C1CC1`, the cytotoxicity at 10 µM was found to be 2.18%.

`NC(=O)C1CN(c2ccc(F)cc2)CCN1` (stereo unspecified): the cytotoxicity at 10 µM was -4.98%.

As for `CN(C)CCO[C@H]1CN(CC2CC2)[C@@H]2CCCO[C@H]12`, the cytotoxicity at 10 µM is -96.3%.

On to `CC(C)OCCCN(CC(=O)N1CCNCC1)C(=O)c1cccc(Cl)c1`, for which the cytotoxicity at 10 µM is 10.3%.

Consider `c1nc(N2CCc3nc[nH]c3C2)c2cc[nH]c2n1`, for which the cytotoxicity at 10 µM was -5.71%.

For `CC1(C)[C@@H]2CC=C(CN3CCCn4nc(CNS(C)(=O)=O)cc4C3)[C@H]1C2`, the cytotoxicity at 10 µM was -46%.
